FGF22 binding – binders of human FGF22 protein, primary screen, FGF22 synaptogenesis inhibitor project, biophysical, thermal shift, single point. Fibroblast growth factor 22 (Homo sapiens), Q9HCT0. recombinant FGF22 thermal shift, SYPRO orange fluorescence; percent of sucrose octasulfate shift, DMSO zero. activity (Tm shift, normalised), % at 9.99 µM. hit rate 1.5% among 340,000;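 active = mean Tm shift, scaled 0 neutral to 100 positive control, at about 1.3% or above, every replicate too, limit read from the data; inconclusive = no clear call, values can overlap the other calls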
Target sequence (Q9HCT0 whole entry, looked up): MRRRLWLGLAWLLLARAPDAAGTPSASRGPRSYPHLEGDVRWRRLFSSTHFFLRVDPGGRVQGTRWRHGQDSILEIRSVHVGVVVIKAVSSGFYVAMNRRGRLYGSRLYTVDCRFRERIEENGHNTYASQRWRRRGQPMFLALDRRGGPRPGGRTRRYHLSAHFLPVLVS
E-selectin induc – E-selectin induction in HUVECs, primary screen, imaging, HUVEC, immunofluorescence imaging, single point; P16581; hit rate 0.37% among 260,000; activation, % at 7.58 µM; normalized: neutral wells 0, TNF-alpha wells 100; AID 686992, 2013;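 active = mean E-selectin-positive cell signal at least 10% of the positive control, reached in at least 60% of replicates, without over 20% cell loss; inconclusive = no rule given, readout overlaps actives, possibly toxicity-flagged; inactive = the rest, including those meeting only one limit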
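Test system – human umbilical vein endothelial cells (HUVEC), E-selectin induction · Input – 3,000 HUVEC seeded per well · Buffer or medium – EGM-2, gelatin · Compound dosing – single-point compound dose · Detection – immunofluorescence imaging · Measure – percent E-selectin-positive cells · Controls – TNF-alpha high, DMSO low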
Env fusion inh – inhibitors of HIV-1 Env-driven cell-cell fusion, primary screen, HeLa-JRFL effector, CEM21 target cells, luciferase; inhibition, % at 12.3 µM; hit rate 1.1% among 360,000; AID 651610, 2012;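 active = mean replicate inhibition score of at least 50 and every replicate individually at or above 50; inconclusive = only one of the two criteria met; inactive = mean below 50 and not all replicates reaching 50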
CFTR F508del cor – F508del CFTR correction, initial screen, CFBE line, single point; activity (quench increase), % at 7.58 µM; hit rate 0.36% among 350,000; CFBE cells, YFP halide quenching; stimulated with forskolin plus potentiator P3; % fluorescence drop versus neutral controls;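 active = mean added fluorescence quench of at least 8% versus neutral control, with both replicates also reaching 8%; inconclusive = only one of the mean or replicate conditions met; inactive = mean below 8% and not both replicates reaching 8%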;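 note: cells transiently co-express mutant CFTR-F508del with the halide-sensitive YFP; corrector assay measuring rescue of mutant channel to the surface after 24 h compound exposure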
S100A4 MyoIIA – inhibitors of S100A4-myosin IIA peptide binding, primary screen, biochemical, fluorescence polarization, TAMRA-MyoIIA peptide; Protein S100-A4 (Homo sapiens), P26447; inhibition, % at 10.7 µM; hit rate 0.14% among 360,000;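 active = mean inhibition of at least 70% across replicates, with every replicate also reaching that level; inconclusive = mean inhibition reaches 70% but some replicates fall short; inactive = mean inhibition below 70%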
Target sequence (P26447 whole entry, looked up): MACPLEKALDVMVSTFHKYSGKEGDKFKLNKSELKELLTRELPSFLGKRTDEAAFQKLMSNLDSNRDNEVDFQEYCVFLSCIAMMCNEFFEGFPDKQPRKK
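Test system: S100A4 monomer protein; Medium: HEPES pH 7.2 with CaCl2, KCl, NaCl, DTT, Triton; Probe or stimulus: TAMRA-labelled myosin IIA heavy-chain peptide probe, 5 nM; Doses: one dose per compound; Times: polarization read 5 min after assay mix addition, stable 5–60 min; Benchmarks: neutral control DMSO, positive control TFP.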
A number is an active result; - = inactive; ? = inconclusive; . = no result shown; ! = repeats disagree; [ ] = another dose, or the depositor's remark. Shown are actives, neighbours in structure and some others; about 2.7% of the full set was active somewhere.

SMILES	FGF22 binding	E-selectin induc	Env fusion inh	CFTR F508del cor	S100A4 MyoIIA
COC(=O)c1ccc(/C=N/Nc2nc(N3CCCCC3)nc(N3CCCCC3)n2)cc1	43.5	.	-	-	-
COc1ccc(NC(=S)NC23CN4CN(CN(C4)C2)C3)cc1	.	.	-	.	.
COc1cc(Nc2c3c(nc4ccccc24)CCC3)cc(OC)c1OC	-	-	-	8.6	-
CCOC(=O)c1[nH]c(C)c(/C(O)=C2\C(=O)C(=O)N(CCCN3CCOCC3)C2c2cccs2)c1C (configuration not stated)	-	.	-	15	-
CCC(=O)Nc1nnc(SCC(=O)Nc2ccc3c(c2)OCCO3)s1	-	-	-	-	-
O=C(NCCc1ccc(Cl)cc1)c1ccc2nc[nH]c2c1	43	.	-	-	-
CC[C@@]1(C(=O)OC)N[C@H](CN(C)C(C)=O)[C@@H]2C(=O)N(Cc3ccccc3)C(=O)[C@@H]21	44	-	-	-	-
COc1ccc(NC(=O)Nc2ccc3c(c2)C(=O)N([C@H](C)CO)C[C@H](C)[C@H](CN(C)C(=O)Cc2ccccc2)OCCCC[C@H](C)O3)cc1	-	-	-	-	-
Nc1nc(Cl)nc2c1ncn2C1OC(CO)C(O)C1O (configuration not stated)	-	.	.	-	-
COc1ccccc1-c1ccc2c(c1)O[C@H](CN(C)C(C)=O)[C@@H](C)CN([C@@H](C)CO)S2(=O)=O	-	-	-	-	123
C[C@@H]1CN([C@H](C)CO)C(=O)c2cc(NS(C)(=O)=O)ccc2O[C@@H](C)CCCCO[C@H]1CN(C)Cc1ccc(C(F)(F)F)cc1	-	-	-	-	.
COc1ccc(NC(=O)c2cc(CC(C)C)nc3ccccc23)cc1	-	.	78	.	-
NC(=O)[C@@H]1[C@H]2C(=O)O[C@H](c3ccccc3)[C@H](c3ccccc3)N2[C@H](c2ccc(O)cc2)[C@@]12C(=O)Nc1ccc(C#CC3=CCCCC3)cc12	-	.	-	-	-
O=C(CCl)Nc1ccc(Oc2cnc3ccccc3n2)cc1	.	.	55	.	.
CC(C)NC(=O)C1(C)CCN1Cc1ccc(-c2ccccc2)cc1 (configuration not stated)	-	-	56.6	-	-
Oc1ccc2ccccc2c1/C=N/Nc1nnc(-c2ncc[nH]2)c2ccccc12	.	.	-	.	.
CCC(=O)N1C[C@H](C)[C@H](OC)CN(C)C(=O)c2cc(NC(=O)COC)ccc2OC[C@H]1C	-	-	.	-	-
COc1cccc(NC(=O)N[C@@H]2C=C[C@@H](CC(=O)N3CCN(C)CC3)O[C@@H]2CO)c1	.	-	.	-	86
CC(=O)N(C)C[C@H]1Oc2ncc(-c3cncnc3)cc2C(=O)N([C@H](C)CO)C[C@H]1C	-	-	-	-	-
Cc1cccc(-n2c(SCC(=O)Nc3ncc(Cl)cc3Cl)nc3ccccc32)c1	-	-	-	.	-
CC1(C)c2ccccc2-c2nc3ccccc3cc2C1N1CCOCC1 (configuration not stated)	43	-	.	-	-
Cc1ccccc1S(=O)(=O)N1C[C@H](O)COC[C@H]2O[C@@H](CC(=O)NCc3ccccc3Cl)CC[C@@H]21	-	-	57[16.7 µM]	-	-
O=C(C[C@@H]1C[C@H]2c3cc(NC(=O)c4ccc5c(c4)OCO5)ccc3O[C@H]2[C@@H](CO)O1)NCc1cccc(F)c1	-	-	-	-	-
O=C(Nc1ccc(F)cc1)N1CCCCN2[C@H](C1)[C@H](c1ccc(-c3cccc(F)c3)cc1)[C@@H]2CO	-	-	.	8.9	-
Cc1nc2c(cnn2-c2ccccc2)c(=O)n1/N=C/c1ccccc1	-	-	-	-	-
SMILES	FGF22 binding	E-selectin induc	Env fusion inh	CFTR F508del cor	S100A4 MyoIIA
CCN(CC)CCCNc1nc2ccccc2c2[nH]c3ccc(OC)cc3c12	-	-	-	17	-
CCCCCCc1cc2cc(-c3nnc(-c4ccccc4OC)o3)c(=O)oc2cc1O	.	.	87.5	.	.
CC1=C(N2CCOCC2)CCC1=O	-	-	-	-	85.5
Cc1ccc(Cn2c(N)nc3ccccc32)cc1	-	.	59	-	-
Cc1ccc(COC(=O)c2cc(S(=O)(=O)N3CCCCC3)ccc2N2CCOCC2)cc1	-	-	76	-	-
COc1ccc(S(=O)(=O)NNC(=O)C23CC4CC(CC(C4)C2)C3)cc1	-	-	-	-	-
CN(C)c1ccc2c(c1)[C@@H]1C[C@H](CC(=O)NCc3ccc(Oc4ccccc4)cc3)O[C@@H](CO)[C@@H]1O2	-	.	-	-	-
CSc1nnc(-c2cccs2)n1C	43	.	-	-	-
Cc1noc(C)c1S(=O)(=O)N(C)C[C@H]1OCCCC[C@H](C)Oc2ccc(NC(=O)Nc3ccc4c(c3)OCO4)cc2C(=O)N([C@H](C)CO)C[C@@H]1C	-	-	57[16.7 µM]	-	.
Cn1cccc1C(=O)OCC(=O)NCc1ccc2c(c1)OCO2	-	.	-	37.2	-
CCOC(=O)C1=C(C)Nc2nc(SCc3cccnc3)nn2C1c1ccc(OC)cc1 (configuration not stated)	-	-	62	-	-
C#CCNC(=O)C1=C[C@@H](C(C)(C)C)[C@H](CCCO)[C@@H](OCC)O1	-	.	-	-	-
Cc1ccc(/C=N/Nc2nnc(Cl)c3ccccc23)cc1	-	.	-	-	-
Cc1ccc(NC(=O)N2CCCC2C(=O)NCC2CCCCC2)cc1 (configuration not stated)	-	-	-	-	-
Cc1nn(S(=O)(=O)c2cccs2)c(C)c1Sc1ccc([N+](=O)[O-])cc1	.	.	97.4	.	-
C[C@@H]1CN([C@H](C)CO)C(=O)c2cccc(NS(=O)(=O)c3cccs3)c2O[C@@H]1CN(C)C(=O)NC1CCCCC1	-	-	.	-	-
CS(=O)(=O)N1CCN(c2ccc(NC(=S)NC(=O)c3ccc4c(c3)OCO4)cc2)CC1	44	-	-	-	-
Cn1ccnc1C(O)c1cccc(OCc2ccccc2)c1 (configuration not stated)	-	.	-	-	-
C[C@@H]1CN([C@H](C)CO)C(=O)c2cc(NC(=O)Nc3ccc(F)cc3)ccc2O[C@H]1CN(C)Cc1ccc(C(F)(F)F)cc1	-	-	.	-	-
NS(=O)(=O)c1ccc(Sc2ccccn2)c([N+](=O)[O-])c1	-	.	-	-	-

Screening data from PubChem BioAssay.
